ChEMBL document CHEMBL5058577, “EUbOPEN Chemogenomics Library 2 (Multiplex)” (2022)

System: U2OS
Assay: Multiplex assay against U2OS
Assay type: toxicity, cell-based
Conditions: human
In short: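 Four dyes were applied at seeding to live cells: Hoechst33342, BioTracker Green Microtubule Cytoskeleton Dye, MitoTracker Red and Annexin V Alexa Fluor 680. Imaging after compound addition used a CQ1 microscope at 37°C and 5% CO2. CellPathfinder machine-learning gating then sorted cells into Hoechst high-intensity objects or normal cells, normal cells into healthy, pyknosed or fragmented nuclei, and pyknosed cells into mitotic or apoptotic, with tubulin, mitochondrial-mass and membrane-permeability phenotypes given as per cents of healthy-nucleus cells.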

[1] = 12 h, 1 µM, compound concentration 1 uM, replicate 1
[2] = 12 h, 1 µM, compound concentration 1 uM, replicate 2
[3] = 12 h, 10 µM, compound concentration 10 uM, replicate 1
[4] = 12 h, 10 µM, compound concentration 10 uM, replicate 2
[5] = 24 h, 1 µM, compound concentration 1 uM, replicate 1
[6] = 24 h, 1 µM, compound concentration 1 uM, replicate 2
[7] = 24 h, 10 µM, compound concentration 10 uM, replicate 1
[8] = 24 h, 10 µM, compound concentration 10 uM, replicate 2
[9] = 48 h, 1 µM, compound concentration 1 uM, replicate 1
[10] = 48 h, 1 µM, compound concentration 1 uM, replicate 2
[11] = 48 h, 10 µM, compound concentration 10 uM, replicate 1
[12] = 48 h, 10 µM, compound concentration 10 uM, replicate 2

Cc1ccc(/C(=C\CN2CCCC2)c2ccccn2)cc1 [TRIPROLIDINE]
Population Apoptotic (%) [1]: 85%
Population Fragmented Nuclei (%) [1]: 29%
Population Healthy Nuclei (%) [1]: 61%
Population Hoechst High Intensity Objects (%) [1]: 2%
Population Membrane Permeable-Phenotype (%) [1]: 4%
Population Mitochondria Different-Phenotype (%) [1]: 2%
Population Mitotic Cells (%) [1]: 15%
Population Normal (%) [1]: 97%
Population Pyknosed Nuclei (%) [1]: 8%
Population Tubulin-Different-Phenotype (%) [1]: 1%
Total Cell Count [1]: 244
Population Fragmented Nuclei (%) [2]: 18%
Population Healthy Nuclei (%) [2]: 70%
Population Hoechst High Intensity Objects (%) [2]: 3%
Population Membrane Permeable-Phenotype (%) [2]: 6%
Population Mitochondria Different-Phenotype (%) [2]: 1%
Population Mitotic Cells (%) [2]: 14%
Population Normal (%) [2]: 96%
Population Pyknosed Nuclei (%) [2]: 11%
Population Tubulin-Different-Phenotype (%) [2]: 5%
Total Cell Count [2]: 126
Population Apoptotic (%) [3]: 87%
Population Fragmented Nuclei (%) [3]: 25%
Population Healthy Nuclei (%) [3]: 64%
Population Hoechst High Intensity Objects (%) [3]: 3%
Population Membrane Permeable-Phenotype (%) [3]: 29%
Population Mitochondria Different-Phenotype (%) [3]: 23%
Population Mitotic Cells (%) [3]: 12%
Population Normal (%) [3]: 96%
Population Pyknosed Nuclei (%) [3]: 9%
Population Tubulin-Different-Phenotype (%) [3]: 24%
Total Cell Count [3]: 264
Population Apoptotic (%) [4]: 75%
Population Fragmented Nuclei (%) [4]: 15%
Population Healthy Nuclei (%) [4]: 77%
Population Hoechst High Intensity Objects (%) [4]: 0%
Population Membrane Permeable-Phenotype (%) [4]: 14%
Population Mitochondria Different-Phenotype (%) [4]: 18%
Population Mitotic Cells (%) [4]: 25%
Population Normal (%) [4]: 99%
Population Pyknosed Nuclei (%) [4]: 7%
Population Tubulin-Different-Phenotype (%) [4]: 15%
Total Cell Count [4]: 114
Population Apoptotic (%) [5]: 89%
Population Fragmented Nuclei (%) [5]: 23%
Population Healthy Nuclei (%) [5]: 66%
Population Hoechst High Intensity Objects (%) [5]: 1%
Population Membrane Permeable-Phenotype (%) [5]: 4%
Population Mitochondria Different-Phenotype (%) [5]: 3%
Population Mitotic Cells (%) [5]: 10%
Population Normal (%) [5]: 98%
Population Pyknosed Nuclei (%) [5]: 9%
Population Tubulin-Different-Phenotype (%) [5]: 2%
Total Cell Count [5]: 297
Population Apoptotic (%) [6]: 81%
Population Fragmented Nuclei (%) [6]: 20%
Population Healthy Nuclei (%) [6]: 68%
Population Hoechst High Intensity Objects (%) [6]: 4%
Population Membrane Permeable-Phenotype (%) [6]: 9%
Population Mitochondria Different-Phenotype (%) [6]: 6%
Population Mitotic Cells (%) [6]: 18%
Population Normal (%) [6]: 96%
Population Pyknosed Nuclei (%) [6]: 11%
Population Tubulin-Different-Phenotype (%) [6]: 5%
Total Cell Count [6]: 150
Population Apoptotic (%) [7]: 75%
Population Fragmented Nuclei (%) [7]: 27%
Population Healthy Nuclei (%) [7]: 62%
Population Hoechst High Intensity Objects (%) [7]: 2%
Population Membrane Permeable-Phenotype (%) [7]: 12%
Population Mitochondria Different-Phenotype (%) [7]: 15%
Population Mitotic Cells (%) [7]: 24%
Population Normal (%) [7]: 97%
Population Pyknosed Nuclei (%) [7]: 10%
Population Tubulin-Different-Phenotype (%) [7]: 8%
Total Cell Count [7]: 320
Population Apoptotic (%) [8]: 78%
Population Fragmented Nuclei (%) [8]: 19%
Population Healthy Nuclei (%) [8]: 70%
Population Hoechst High Intensity Objects (%) [8]: 1%
Population Membrane Permeable-Phenotype (%) [8]: 11%
Population Mitochondria Different-Phenotype (%) [8]: 13%
Population Mitotic Cells (%) [8]: 21%
Population Normal (%) [8]: 98%
Population Pyknosed Nuclei (%) [8]: 9%
Population Tubulin-Different-Phenotype (%) [8]: 6%
Total Cell Count [8]: 149
Population Apoptotic (%) [9]: 86%
Population Fragmented Nuclei (%) [9]: 17%
Population Healthy Nuclei (%) [9]: 73%
Population Hoechst High Intensity Objects (%) [9]: 2%
Population Membrane Permeable-Phenotype (%) [9]: 3%
Population Mitochondria Different-Phenotype (%) [9]: 3%
Population Mitotic Cells (%) [9]: 13%
Population Normal (%) [9]: 97%
Population Pyknosed Nuclei (%) [9]: 9%
Population Tubulin-Different-Phenotype (%) [9]: 3%
Total Cell Count [9]: 398
Population Apoptotic (%) [10]: 76%
Population Healthy Nuclei (%) [10]: 75%
Population Hoechst High Intensity Objects (%) [10]: 3%
Population Membrane Permeable-Phenotype (%) [10]: 5%
Population Mitotic Cells (%) [10]: 23%
Population Normal (%) [10]: 96%
Population Pyknosed Nuclei (%) [10]: 6%
Population Tubulin-Different-Phenotype (%) [10]: 4%
Total Cell Count [10]: 209
Population Apoptotic (%) [11]: 86%
Population Fragmented Nuclei (%) [11]: 24%
Population Healthy Nuclei (%) [11]: 65%
Population Hoechst High Intensity Objects (%) [11]: 2%
Population Membrane Permeable-Phenotype (%) [11]: 11%
Population Mitochondria Different-Phenotype (%) [11]: 8%
Population Mitotic Cells (%) [11]: 13%
Population Normal (%) [11]: 97%
Population Pyknosed Nuclei (%) [11]: 9%
Population Tubulin-Different-Phenotype (%) [11]: 7%
Total Cell Count [11]: 453
Population Apoptotic (%) [12]: 89%
Population Fragmented Nuclei (%) [12]: 15%
Population Healthy Nuclei (%) [12]: 74%
Population Hoechst High Intensity Objects (%) [12]: 4%
Population Membrane Permeable-Phenotype (%) [12]: 9%
Population Mitotic Cells (%) [12]: 10%
Population Normal (%) [12]: 95%
Population Tubulin-Different-Phenotype (%) [12]: 6%
Total Cell Count [12]: 203

CCCC(CCC)C(=O)O [VALPROIC ACID]
Population Apoptotic (%) [1]: 72%
Population Fragmented Nuclei (%) [1]: 28%
Population Healthy Nuclei (%) [1]: 63%
Population Hoechst High Intensity Objects (%) [1]: 6%
Population Membrane Permeable-Phenotype (%) [1]: 9%
Population Mitochondria Different-Phenotype (%) [1]: 7%
Population Mitotic Cells (%) [1]: 27%
Population Normal (%) [1]: 93%
Population Pyknosed Nuclei (%) [1]: 8%
Population Tubulin-Different-Phenotype (%) [1]: 8%
Population Apoptotic (%) [2]: 66%
Population Fragmented Nuclei (%) [2]: 14%
Population Healthy Nuclei (%) [2]: 77%
Population Hoechst High Intensity Objects (%) [2]: 2%
Population Membrane Permeable-Phenotype (%) [2]: 8%
Population Mitochondria Different-Phenotype (%) [2]: 3%
Population Mitotic Cells (%) [2]: 33%
Population Normal (%) [2]: 97%
Population Tubulin-Different-Phenotype (%) [2]: 6%
Population Apoptotic (%) [3]: 77%
Population Fragmented Nuclei (%) [3]: 30%
Population Healthy Nuclei (%) [3]: 66%
Population Hoechst High Intensity Objects (%) [3]: 4%
Population Membrane Permeable-Phenotype (%) [3]: 6%
Population Mitochondria Different-Phenotype (%) [3]: 3%
Population Mitotic Cells (%) [3]: 22%
Population Normal (%) [3]: 95%
Population Pyknosed Nuclei (%) [3]: 3%
Population Tubulin-Different-Phenotype (%) [3]: 4%
Population Apoptotic (%) [4]: 85%
Population Fragmented Nuclei (%) [4]: 21%
Population Healthy Nuclei (%) [4]: 70%
Population Hoechst High Intensity Objects (%) [4]: 0%
Population Membrane Permeable-Phenotype (%) [4]: 4%
Population Mitochondria Different-Phenotype (%) [4]: 4%
Population Mitotic Cells (%) [4]: 14%
Population Normal (%) [4]: 100%
Population Pyknosed Nuclei (%) [4]: 7%
Population Apoptotic (%) [5]: 84%
Population Fragmented Nuclei (%) [5]: 24%
Population Healthy Nuclei (%) [5]: 66%
Population Hoechst High Intensity Objects (%) [5]: 6%
Population Membrane Permeable-Phenotype (%) [5]: 9%
Population Mitochondria Different-Phenotype (%) [5]: 6%
Population Mitotic Cells (%) [5]: 16%
Population Normal (%) [5]: 93%
Population Pyknosed Nuclei (%) [5]: 8%
Population Tubulin-Different-Phenotype (%) [5]: 9%
Population Apoptotic (%) [6]: 100%
Population Fragmented Nuclei (%) [6]: 17%
Population Healthy Nuclei (%) [6]: 74%
Population Hoechst High Intensity Objects (%) [6]: 3%
Population Mitochondria Different-Phenotype (%) [6]: 2%
Population Mitotic Cells (%) [6]: 0%
Population Normal (%) [6]: 96%
Population Tubulin-Different-Phenotype (%) [6]: 7%
Population Apoptotic (%) [7]: 83%
Population Fragmented Nuclei (%) [7]: 25%
Population Healthy Nuclei (%) [7]: 71%
Population Hoechst High Intensity Objects (%) [7]: 2%
Population Membrane Permeable-Phenotype (%) [7]: 4%
Population Mitochondria Different-Phenotype (%) [7]: 3%
Population Mitotic Cells (%) [7]: 16%
Population Normal (%) [7]: 97%
Population Pyknosed Nuclei (%) [7]: 3%
Population Tubulin-Different-Phenotype (%) [7]: 3%
Population Apoptotic (%) [8]: 100%
Population Fragmented Nuclei (%) [8]: 17%
Population Healthy Nuclei (%) [8]: 78%
Population Hoechst High Intensity Objects (%) [8]: 0%
Population Membrane Permeable-Phenotype (%) [8]: 8%
Population Mitochondria Different-Phenotype (%) [8]: 4%
Population Mitotic Cells (%) [8]: 0%
Population Normal (%) [8]: 100%
Population Pyknosed Nuclei (%) [8]: 4%
Population Tubulin-Different-Phenotype (%) [8]: 5%
Population Apoptotic (%) [9]: 76%
Population Fragmented Nuclei (%) [9]: 20%
Population Healthy Nuclei (%) [9]: 69%
Population Hoechst High Intensity Objects (%) [9]: 3%
Population Membrane Permeable-Phenotype (%) [9]: 7%
Population Mitochondria Different-Phenotype (%) [9]: 5%
Population Mitotic Cells (%) [9]: 23%
Population Normal (%) [9]: 96%
Population Pyknosed Nuclei (%) [9]: 9%
Population Tubulin-Different-Phenotype (%) [9]: 5%
Population Apoptotic (%) [10]: 91%
Population Fragmented Nuclei (%) [10]: 16%
Population Healthy Nuclei (%) [10]: 72%
Population Membrane Permeable-Phenotype (%) [10]: 8%
Population Mitotic Cells (%) [10]: 8%
Population Pyknosed Nuclei (%) [10]: 11%
Population Tubulin-Different-Phenotype (%) [10]: 6%
Population Apoptotic (%) [11]: 91%
Population Fragmented Nuclei (%) [11]: 20%
Population Healthy Nuclei (%) [11]: 71%
Population Hoechst High Intensity Objects (%) [11]: 2%
Population Membrane Permeable-Phenotype (%) [11]: 3%
Population Mitochondria Different-Phenotype (%) [11]: 2%
Population Mitotic Cells (%) [11]: 8%
Population Normal (%) [11]: 97%
Population Pyknosed Nuclei (%) [11]: 7%
Population Tubulin-Different-Phenotype (%) [11]: 1%
Population Apoptotic (%) [12]: 93%
Population Hoechst High Intensity Objects (%) [12]: 1%
Population Membrane Permeable-Phenotype (%) [12]: 9%
Population Mitotic Cells (%) [12]: 6%
Population Normal (%) [12]: 98%
Population Tubulin-Different-Phenotype (%) [12]: 4%
